The record followed here is ChEMBL document CHEMBL4706503, “A novel pipeline of 2-(benzenesulfonamide)-N-(4-hydroxyphenyl) acetamide analgesics that lack hepatotoxicity and retain antipyresis” (Eur J Med Chem, 2020).

Active and inactive are the calls of the source. No cut-off for these calls is given here. Where only a bound is given, the exact number is not on record here.

In one data set the test system is Hepatocyte. As to the kind of experiment: Hepatotoxicity in primary human hepatocytes assessed as increase in lactate dehydrogenase release at 500 to 1000 uM measured after 3 to 12 hrs by fluorescence based analysis.
Data set [1] has as its system HepaRG. As to the kind of experiment: Hepatotoxicity in human HepaRG cells assessed as increase in lactate dehydrogenase release at 50 to 5000 uM […]. It counts as toxicity, cell-based. The conditions noted are these: dose 50-5000 µM.
For data set [2], the system named is HepaRG. As to the kind of experiment: Hepatotoxicity in human HepaRG cells assessed as decrease in GSH level at 50 to 5000 uM measured after 6 to 24 hrs by Thiol tracker violet dye based fluorescence analysis. It counts as toxicity, cell-based. To be noted: dose lower 50 µM, time lower 6 hrs, dose upper 5000 µM, time upper 24 hrs. In a few lines:
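HepaRG cells (80% confluent, serum-starved 6–8 h) exposed to 50, 100, 1000 or 5000 μM for 6, 12 or 24 h. Medium then removed and cells rinsed with D-PBS-conditioned medium. Cells were stained 30 min with ThiolTracker Violet; fluorescence read at ex 404/em 526 nm and reported as RFU for cellular GSH.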

Data set [3] in a line: Hepatotoxicity in CD1 mouse assessed as increase in apoptotic nuclei at 600 mg/kg, po measured after 12 hrs by TUNEL staining. It counts as toxicity, organism-based. The conditions noted are these: in vivo. Summed up: (§1)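 At 12 h, mice under 5% isoflurane were exsanguinated with saline and perfusion-fixed with 10% NBF; livers fixed 24 h, moved to 80% EtOH, paraffin-embedded and sectioned. Stains: H&E (100x), nitrotyrosine, ZO-1 (200x; 3D stacks at 1000x), TUNEL (200x).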

Data set [4] is described as follows: Hepatotoxicity in CD1 mouse assessed as loss of chicken wire hepatic tight junctions at 600 mg/kg, po measured after 12 hrs by ZO-1 staining based optical microscopy. It counts as toxicity, organism-based. To be noted: in vivo. In a few lines:
as §1

A short description of data set [5]: Hepatotoxicity in CD1 mouse assessed as liver architecture at 600 mg/kg, po measured after 12 hrs by hematoxylin and eosin staining based optical microscopy. The conditions noted are these: in vivo. It counts as toxicity, organism-based. In a few lines: as §1
A short description of data set [6]: Drug metabolism in CD1 mouse serum assessed as NAPQI formation at 600 mg/kg, po measured after 12 hrs by LC-MS/MS analysis. Format: ADME, organism-based. To be noted: in vivo. In a few lines: (§2)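 Male CD1 mice dosed at 600 mg/kg (ip or po). Serum extracted twice with 3 vol ethyl acetate on ice (30 min, 3000 g spin), dried under N2, redissolved in 1:1 MeOH:H2O. LC-MS/MS in positive electrospray MRM mode monitoring m/z 150.3→108.1, identity checked against spiked NAPQI standard retention time (5.1 min).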

The nature of data set [7]: Hepatotoxicity in CD1 mouse assessed as increase in serum alanine aminotransferase level at 600 mg/kg, po measured after 12 hrs. It counts as toxicity, organism-based. The conditions noted are these: in vivo. In a few lines:
(§3)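 Male CD1 mice fasted 15 h, given 600 mg/kg po, then fed ad libitum for 12 h. Whole blood taken by transcardial perfusion under 5% isoflurane, without anticoagulant, clotted 0.5 h at 25 °C, spun 1000 g 5 min at 4 °C. Serum stored at −80 °C, then assayed with commercial kits. n = 5 mice per compound; vehicle 0.9% NaCl.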

Data set [8] can be described thus: Hepatotoxicity in CD1 mouse assessed as increase in serum aspartate aminotransferase level at 600 mg/kg, po measured after 12 hrs. Format: toxicity, organism-based. To be noted: in vivo. In a few lines:
as §3

The nature of data set [9]: Hepatotoxicity in CD1 mouse assessed as increase in serum alkaline phosphatase level at 600 mg/kg, po measured after 12 hrs. Format: toxicity, organism-based. The conditions noted are these: in vivo. Summed up:
as §3

A short description of data set [10]: Renal toxicity in CD1 mouse assessed as increase in serum creatinine level at 600 mg/kg, po measured after 12 hrs. Format: organism-based. The conditions noted are these: in vivo. In a few lines:
as §3

In the next data set the target is Cytochrome P450 3A4 (Homo sapiens, UniProt P08684). As to the kind of experiment: Inhibition of CYP3A4 (unknown origin) in baculosomes preincubated for 20 mins followed by addition of CYP enzyme-specific substrate and NADP+ and measured after 30 mins by fluorescence based analysis. Format: ADME. In a few lines: (§4)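 Vivid fluorogenic screen: each compound was premixed with CYP baculosomes and a regeneration system (glucose-6-phosphate plus G6P dehydrogenase) for 20 min at room temperature. Isozyme-specific substrate and NADP+ were then added for 30 min at room temperature. Reaction stopped with 0.5 M Tris base; metabolite fluorescence read. IC50 taken from 10-point titration curves.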

The next data set deals with Cytochrome P450 2D6 (Homo sapiens, UniProt P10635). As to the kind of experiment: Inhibition of CYP2D6 (unknown origin) in baculosomes preincubated for 20 mins followed by addition of CYP enzyme-specific substrate and NADP+ and measured after 30 mins by fluorescence based analysis. It counts as ADME. In a few lines:
as §4

Data set [11] in a line: Drug metabolism in CD1 mouse serum assessed as NAPQI formation at 600 mg/kg, ip measured after 12 hrs by LC-MS/MS analysis. Format: ADME, organism-based. The conditions noted are these: in vivo. In a few lines: as §2
Data set [12] in a line: Toxicity in CD1 mouse assessed as animal survival rate at 600 mg/kg, ip measured for every 4 hrs upto 48 hrs by Kaplan-Meier plot analysis. Format: organism-based. The conditions noted are these: in vivo. Summed up: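 Male CD1 mice, four groups of n = 20, given 600 mg/kg ip or 0.9% NaCl vehicle; live animals counted every 4 h for 48 h; Kaplan-Meier survival curves plotted.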

Data set [13] concerns Mus musculus. As to the kind of experiment: Analgesic activity in po dosed CD1 mouse assessed as inhibition of acetic acid-induced abdominal writhing treated with acetic acid 25 mins post drug administration and measured after 5 mins for 10 mins. It counts as functional. To be noted: 40 min. Summed up: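 Male CD1 mice fasted 15 h; drug suspended in 0.9% NaCl with ≤10% DMSO given po at 5, 10, 20, 40, 80 mg/kg. 0.4% acetic acid 10 mL/kg ip 25 min later; writhes counted 10 min starting 5 min after acid. Compared to vehicle; mean ± SEM, n > 15 per group; ED50 from dose-response curves.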

In a further data set the test system is Rattus norvegicus. As to the kind of experiment: Analgesic activity in ip dosed complete freund's adjuvant-induced Sprague Dawley rat model of hyperalgesia assessed as inhibition of inflammatory pain measured after 30 mins by von Frey analgesimetric method. It counts as functional. The conditions noted are these: 0.5 h.
Data set [14] has as its system Mus musculus. As to the kind of experiment: Antipyretic activity against Baker's yeast-induced hyperthermia model in CD1 mouse at 80 mg/kg, po at 2 hrs post-injection by thermometer based analysis. It counts as functional, organism-based. Summed up:
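Male CD1 mice fasted overnight (15 h); baseline rectal temperature taken, then ip pyrogen (15% baker's yeast, 0.1 mL/kg). Rectal temperature read 4 h later; only febrile animals used, grouped by equal mean temperature. Drug or 0.9% NaCl given po at 80 mg/kg; rectal temperature recorded 2 h later; fall compared with 4 h fever value. Mean ± SEM, n = 10; one-way ANOVA with Sidak post-hoc.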

The nature of data set [15]: Hepatotoxicity in CD1 mouse assessed as increase in nitrotyrosine formation in liver at 600 mg/kg, po measured after 12 hrs by nitrotyrosine immunostaining based optical microscopy. To be noted: in vivo.
The nature of data set [16]: Hepatotoxicity in CD1 mouse assessed as centrilobular hepatic hemorrhagic necrosis at 600 mg/kg, po measured after 12 hrs by hematoxylin and eosin staining based optical microscopy. It counts as toxicity, organism-based. To be noted: in vivo. Summed up:
as §1

The target in a further data set is CYP3A4 (Homo sapiens, UniProt P08684). As to the kind of experiment: Inhibition of CYP3A4 (unknown origin) in baculosomes preincubated for 20 mins followed by addition of CYP enzyme-specific substrate and NADP+ and measured after 30 mins by fluorescence based analysis relative to control.
In another data set the target is CYP2E1 (Homo sapiens, UniProt P05181). As to the kind of experiment: Inhibition of CYP2E1 (unknown origin) in baculosomes preincubated for 20 mins followed by addition of CYP enzyme-specific substrate and NADP+ and measured after 30 mins by fluorescence based analysis relative to control.
Sequence of CYP2E1 (P05181 whole entry): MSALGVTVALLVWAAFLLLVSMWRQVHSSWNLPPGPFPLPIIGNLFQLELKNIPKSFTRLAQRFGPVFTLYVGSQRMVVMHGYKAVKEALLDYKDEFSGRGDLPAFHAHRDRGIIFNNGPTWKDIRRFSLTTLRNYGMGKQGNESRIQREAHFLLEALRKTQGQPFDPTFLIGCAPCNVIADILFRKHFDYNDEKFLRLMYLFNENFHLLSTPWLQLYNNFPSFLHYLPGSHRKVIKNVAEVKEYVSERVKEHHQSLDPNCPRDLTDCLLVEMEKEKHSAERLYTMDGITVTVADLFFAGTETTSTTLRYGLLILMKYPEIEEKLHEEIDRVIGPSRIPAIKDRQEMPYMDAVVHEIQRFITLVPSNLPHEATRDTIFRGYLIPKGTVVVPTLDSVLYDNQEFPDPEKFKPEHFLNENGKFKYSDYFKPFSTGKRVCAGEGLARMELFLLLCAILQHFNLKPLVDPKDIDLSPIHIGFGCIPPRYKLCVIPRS

Sequence of Cytochrome P450 2D6 (P10635 whole entry): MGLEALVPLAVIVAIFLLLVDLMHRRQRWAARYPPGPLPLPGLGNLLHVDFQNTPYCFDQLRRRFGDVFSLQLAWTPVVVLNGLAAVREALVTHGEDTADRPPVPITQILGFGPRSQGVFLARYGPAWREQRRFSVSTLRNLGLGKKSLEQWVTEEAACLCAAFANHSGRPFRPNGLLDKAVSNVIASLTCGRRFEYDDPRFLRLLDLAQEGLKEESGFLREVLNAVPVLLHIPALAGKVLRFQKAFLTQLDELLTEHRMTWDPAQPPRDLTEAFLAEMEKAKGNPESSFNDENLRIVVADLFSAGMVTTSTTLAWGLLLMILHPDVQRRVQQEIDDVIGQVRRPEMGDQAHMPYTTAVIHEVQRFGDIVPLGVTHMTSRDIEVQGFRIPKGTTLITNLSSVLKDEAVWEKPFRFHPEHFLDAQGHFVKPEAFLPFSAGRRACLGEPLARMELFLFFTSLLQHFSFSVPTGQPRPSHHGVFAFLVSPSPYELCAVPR
Sequence of Cytochrome P450 3A4 (P08684 whole entry): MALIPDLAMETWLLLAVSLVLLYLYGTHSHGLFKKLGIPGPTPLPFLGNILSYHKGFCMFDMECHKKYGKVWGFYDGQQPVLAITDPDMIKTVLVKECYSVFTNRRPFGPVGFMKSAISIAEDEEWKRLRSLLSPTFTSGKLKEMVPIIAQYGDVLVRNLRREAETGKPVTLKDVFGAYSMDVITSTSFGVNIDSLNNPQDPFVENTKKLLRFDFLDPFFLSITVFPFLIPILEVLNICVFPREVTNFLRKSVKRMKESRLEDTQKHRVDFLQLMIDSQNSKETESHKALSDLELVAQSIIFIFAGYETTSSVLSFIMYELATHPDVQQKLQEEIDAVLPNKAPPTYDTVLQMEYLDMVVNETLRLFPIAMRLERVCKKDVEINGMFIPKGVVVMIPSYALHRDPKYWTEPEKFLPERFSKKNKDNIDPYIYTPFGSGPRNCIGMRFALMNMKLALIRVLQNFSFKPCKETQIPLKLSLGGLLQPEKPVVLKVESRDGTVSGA
Sequence of CYP3A4 (P08684 whole entry): as above

Usually IC50 stands for the midpoint of a concentration-inhibition curve. Read a low IC50 as inhibition by little substance. Usually ED50 stands for the dose that gives a 50% effect, or the effect in half of the subjects. Turning to `CNC(=O)c1ccccc1S(=O)(=O)NCC(=O)Nc1ccc(O)cc1`, the Activity result (with Hepatocyte; in the data set on HepaRG [1]; in the data set with HepaRG [2]; in [3]; in [4]; in data set [5]) was “Non-Toxic” throughout. The Activity result in [7], in data set [8], in data set [9], in data set [10] and in [15] was “Non-Toxic” throughout. In addition, the Drug metabolism entry in data set [6] and in data set [11] was “Metabolite_Notdetected” each time. Besides, the half-maximal inhibitory concentration (IC50) at Cytochrome P450 3A4 and at Cytochrome P450 2D6 was over 10 µM in each case. In addition, the survival at 48 h in data set [12] amounted to 100%. The ED50 was determined as 45.2 µmol/kg with Mus musculus [13] and 198 µmol/kg in the data set on Rattus norvegicus. For the same compound, the outcome in the data set with Mus musculus [14] was Active.
Take `CC(=O)Nc1ccc(O)cc1` [ACETAMINOPHEN]: the Activity result (in the data set with HepaRG [1]; in the data set on HepaRG [2]; in data set [3]; in [4]; in data set [7]; in data set [8]) was “Toxic” throughout. Further, the Activity entry in [9], in [10], in data set [16] and in data set [15] was “Toxic” throughout. Moreover, the Drug metabolism entry in data set [6] and in data set [11] was “Metabolite_Detected” in each case. The IC50 against Cytochrome P450 2D6 was over 10 µM. Besides, the ED50 in the data set on Mus musculus [13] was found to be 68.6 µmol/kg; with Rattus norvegicus, 245 µmol/kg. Further, the result in the data set on Mus musculus [14] was Active.
As usually defined, the inhibition is the drop in the measured response relative to a control, in per cent. A high value points to a response far below the control. As to `O=C(CNS(=O)(=O)c1ccccc1C(=O)NCCc1ccc(O)c(O)c1)Nc1ccc(O)cc1`, the Activity entry (with Hepatocyte; in the data set on HepaRG [1]; in the data set with HepaRG [2]; in data set [3]; in data set [4]; in data set [5]) was “Non-Toxic” in each case. The Activity entry in data set [7], in data set [8], in [9], in data set [10] and in [15] was “Non-Toxic” throughout. The Drug metabolism result in data set [6] and in data set [11] was “Metabolite_Notdetected” throughout. Further, the inhibition at 0.5 h at CYP3A4 and at CYP2E1 was 25% each time. In addition, the figures for the IC50 against Cytochrome P450 3A4 and at Cytochrome P450 2D6 were 4.82 µM and over 10 µM, respectively. In addition, the survival at 48 h in data set [12] amounted to 100%. The ED50 was determined as 14.7 µmol/kg with Mus musculus [13] and 177 µmol/kg with Rattus norvegicus. Moreover, the result in the data set on Mus musculus [14] was Active.
